According to ChEMBL document CHEMBL3861962 (Eur J Med Chem, 2016):

Columns and labels:
Cytochrome P450 3A4 [1] = molecular target: T1, Cytochrome P450 3A4 (Homo sapiens, UniProt P08684); experiment: Drug level assessed as human recombinant CYP3A4-mediated compound formation treated with bosentan at 5 uM in presence of NADPH after 30 mins by LC-MS/MS analysis; format: ADME; conditions: recombinant enzyme, 0.5 h
Procedure, shortened: (§1)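 Substrate at 5 μM final in 100 mM potassium phosphate, pH 7.4, incubated with human liver microsomes or baculovirus-expressed recombinant CYP3A4, 2D6 or 2C9. Reaction started with 1 mM NADPH and run 0, 15 and 30 min at 37 °C. Stopped with ice-cold acetonitrile containing labetalol internal standard, then centrifuged. Supernatant analysed by LC-MS/MS on a C18 column at 40 °C. Blank was enzyme without substrate.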

[2] = Drug level in human liver microsomes treated with bosentan at 5 uM in presence of NADPH after 30 mins by LC-MS/MS analysis; format: ADME; conditions: 0.5 h; procedure, shortened: as §1
[3] = Retention time of the compound; format: physicochemical
Cytochrome P450 3A4 [4] = molecular target: T1, Cytochrome P450 3A4; experiment: Drug level assessed as human recombinant CYP3A4-mediated compound formation treated with 4-(1,1,1,3,3,3-Hexafluoro-2-hydroxypropan-2-yl)-N-(6-(2-hydroxyethoxy)-5-(2-methoxyphenoxy)-2,2'-bipyrimidin-4-yl)benzenesulfonamide at 5 uM in presence of NADPH after 30 mins by LC-MS/MS analysis; format: ADME; conditions: recombinant enzyme, 0.5 h; procedure, shortened: as §1
[5] = Drug level in human liver microsomes treated with 4-(1,1,1,3,3,3-Hexafluoro-2-hydroxypropan-2-yl)-N-(6-(2-hydroxyethoxy)-5-(2-methoxyphenoxy)-2,2'-bipyrimidin-4-yl)benzenesulfonamide at 5 uM in presence of NADPH after 30 mins by LC-MS/MS analysis; format: ADME; conditions: 0.5 h; procedure, shortened: as §1

T1 sequence (P08684 whole entry): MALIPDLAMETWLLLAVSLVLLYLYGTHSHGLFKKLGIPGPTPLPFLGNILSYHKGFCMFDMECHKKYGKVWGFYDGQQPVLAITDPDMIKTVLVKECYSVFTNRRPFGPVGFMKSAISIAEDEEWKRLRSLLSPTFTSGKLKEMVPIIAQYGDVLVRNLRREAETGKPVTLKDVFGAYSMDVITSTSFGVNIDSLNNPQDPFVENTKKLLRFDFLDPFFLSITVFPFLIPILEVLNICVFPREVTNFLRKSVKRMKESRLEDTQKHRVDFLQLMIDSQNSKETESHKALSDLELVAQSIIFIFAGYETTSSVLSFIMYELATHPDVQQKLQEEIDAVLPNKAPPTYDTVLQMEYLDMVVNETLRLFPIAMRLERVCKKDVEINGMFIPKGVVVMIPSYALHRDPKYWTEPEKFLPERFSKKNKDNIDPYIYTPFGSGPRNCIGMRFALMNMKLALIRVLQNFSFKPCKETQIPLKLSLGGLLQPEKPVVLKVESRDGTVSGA

Row | Compound | Drug metabolism (Cytochrome P450 3A4 [1]) | Drug metabolism [2] | Retention_time [3] [min] | Drug metabolism (Cytochrome P450 3A4 [4]) | Drug metabolism [5]
1 | CC(C)(CO)c1ccc(S(=O)(=O)Nc2nc(-c3ncccn3)nc(OCCO)c2Oc2ccccc2O)cc1 | Metabolite_Detected | Metabolite_Detected | 4.16 | – | –
2 | O=S(=O)(Nc1nc(-c2ncccn2)nc(OCCO)c1Oc1ccccc1O)c1ccc(C(O)(C(F)(F)F)C(F)(F)F)cc1 | – | – | 4.39 | Metabolite_Detected | Metabolite_Detected
